≈ marks a conversion by molar mass, not a printed value. Entries after “also recorded” stand apart in the source; their conditions may differ. Like-named read-outs stand apart in the source and are kept apart here.
Experiments:
[1] = test system: MCF7; assay: MTT assay, cytotoxicity; format: cell-based, human; conditions: read-out: IC50 MCF7
How it was run: (§1)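 Cells in medium with 10% FBS, streptomycin and penicillin; 5000 cells per well. After 12 h, test compounds added at 0.1–40 μM, with 0.1% DMSO as vehicle, for 48 h. Then serum-free medium and MTT (5 mg mL−1) at 4:1 for 4 h at 37 °C. Formazan dissolved in DMSO, absorbance at 570 nm, normalized to DMSO control. IC50 from sigmoidal variable-slope nonlinear regression.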

[2] = test system: PC3; assay: MTT assay, cytotoxicity; format: cell-based, human; conditions: read-out: IC50 PC3
How it was run: as §1

[3] = test system: C4-2; assay: MTT assay, cytotoxicity; format: cell-based, human
[4] = test system: 22Rv1; assay: MTT assay, cytotoxicity; format: cell-based, human; conditions: read-out: IC50 22Rv1
How it was run: as §1

[5] = test system: MIAPACA; assay: MTT assay, cytotoxicity; format: cell-based, human; conditions: read-out: IC50 MIAPACA, 48 h treatment, 0.1-40 μM
How it was run: as §1

[6] = test system: HEK293; assay: MTT assay, cytotoxicity to normal cells; format: cell-based, human; conditions: for IC50: read-out: IC50 HEK293
How it was run: as §1

[7] = test system: prostate, breast, epithelial cancer cells; assay: MTT assay, all tested cancer cell lines together; format: cell-based, human
How it was run: as §1

[8] = test system: C4-2 cells; assay: Acridine orange/ethidium bromide assay; format: cell-based, human; conditions: 10 and 20 μM, 48 h
How it was run: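 C4-2 cells (0.25 × 10^5) seeded on 12 mm coverslips for 12 h, then given DMSO or test compound (10 and 20 μM) for 48 h. After PBS wash, stained with AO (100 μg mL−1) plus EB (100 μg mL−1) in PBS for 20 min. Washed and imaged by fluorescence microscopy: FITC channel for green (AO, all cells), TRITC for red (EB, dead cells).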

[9] = test system: C4-2 cells; assay: JC-1 staining, mitochondrial depolarization; format: cell-based, human; conditions: 10 μM or 20 μM, 48 h
How it was run: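 C4-2 cells (0.25 × 10^5) on 12 mm coverslips, seeded 12 h, then exposed to DMSO or test compound (10 or 20 μM) for 48 h. After PBS wash, incubated with JC-1 (2 μM) in PBS for 20 min. Imaged in FITC and TRITC channels: orange aggregates mark polarized mitochondria, green marks depolarized.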

[10] = test system: C4-2 cells; assay: Intracellular ROS levels, H2DCFDA staining; format: cell-based, human; conditions: 10 μM and 20 μM, 48 h
How it was run: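 C4-2 cells on coverslips got DMSO, test compound or H2O2 (10 μM) for 48 h. The figure legend gives test compound at 10 and 20 μM. Cells washed with PBS and loaded with H2DCFDA (2 μM final) in PBS, 40 min at 37 °C. Green signal imaged in FITC channel and expressed relative to DMSO. Three independent replicates; Student's t-test.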

[11] = test system: tubulin in C4-2 cells; assay: Tubulin immunofluorescence; format: cell-based, human; conditions: 10 μM and 20 μM, 48 h
How it was run: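 Fixed and permeabilized with ice-cold methanol. Blocked 1 h in 2% BSA/1% Triton X-100 in PBS. Tubulin antibody overnight at 4 °C, then FITC goat anti-mouse secondary 3 h in the dark. Imaged in FITC and DAPI channels.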

[12] = test system: C4-2 cells; assay: Clonogenic assay; format: cell-based, human; conditions: 10 μM or 20 μM, 10 days
How it was run: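 1000 C4-2 cells plated per well and exposed to test compound at 10 or 20 μM. […] Incubated 10–12 days, washed with PBS and fixed in cold methanol:acetic acid (3:1) for 5–10 min. Colonies photographed for number and size. Run in duplicate.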

[13] = test system: p-53 and c-jun; assay: Level of p-53 and c-jun; format: cell-based
[14] = test system: P388; conditions: cited from earlier work
[15] = test system: A-549; conditions: cited from earlier work
[16] = test system: HCT-8; conditions: cited from earlier work
[17] = test system: MDA-MB-231; conditions: cited from earlier work
[18] = read-out: IC50 C4-2, MTT, 48 h treatment, 0.1-40 μM
[19] = normal human kidney cells, MTT, 48 h
[20] = Homo sapiens, C4-2, 48 h, read-out: IC50 C4-2, MTT, 48 h treatment, 0.1-40 μM

| Molecule | IC50 [3, 18] | IC50 ([1]; Homo sapiens, MCF7, 48 h) | IC50 ([2]; Homo sapiens, PC-3, 48 h) | IC50 [3, 20] | IC50 ([4]; Homo sapiens, 22Rv1, 48 h) | IC50 ([6]; Homo sapiens, HEK293, 48 h) | cytotoxicity against the tested cancer cells, in words (SAR) [7] | further results |
| --- | --- | --- | --- | --- | --- | --- | --- | --- |
| 2-(5-Isopropoxy-1H-indole-3-carbonyl)-3-(1-methyl-1H-indol-3-yl)acrylonitrile [21m] | 17.6 µM |  |  |  |  |  |  | IC50 ([1]; MTT, 48 h treatment, 0.1-40 μM): 2.98 µM; IC50 ([2]; MTT, 48 h treatment, 0.1-40 μM): 11.7 µM; IC50 ([4]; MTT, 48 h treatment, 0.1-40 μM): 16.4 µM; IC50 [5]: 1.6 µM; IC50 [6, 19]: > 40 µM |
| 3-(1-Ethyl-1H-indol-3-yl)-2-(5-isopropoxy-1H-indole-3-carbonyl)acrylonitrile [21l] | 26.4 µM |  |  |  |  |  |  | IC50 ([1]; MTT, 48 h treatment, 0.1-40 μM): 7.95 µM; IC50 ([2]; MTT, 48 h treatment, 0.1-40 μM): 4.6 µM; IC50 ([4]; MTT, 48 h treatment, 0.1-40 μM): 2.5 µM; IC50 [5]: 37.6 µM; IC50 [6, 19]: 37.9 µM |
| CCCOc1ccc2[nH]cc(C(=O)C(C#N)=Cc3cn(CC)c4ccccc34)c2c1 [21j, 3-(1-Ethyl-1H-indol-3-yl)-2-(5-propoxy-1H-indole-3-carbonyl)acrylonitrile] | 0.98 µM | 1.2 µM | 5.6 µM | 0.9 µM | 2.9 µM | > 40 µM | significantly enhanced cytotoxicity; also recorded: most effective compound across all cancer cell lines tested | cytotoxicity to normal HEK293 cells, in words [6]: no notable impact; cell death / apoptosis by AO-EB staining [8]: robust cell death; also recorded: induced substantial apoptosis; mitochondrial depolarization (JC-1) [9]: induced significant mitochondrial depolarization; also recorded: induces mitochondrial depolarization; ROS levels (DCFDA) [10]: robust increase in ROS levels; also recorded: raises the levels of ROS; tubulin assembly (β-tubulin antibody staining) [11]: significant loss of tubulin assembly; also recorded: increases tubulin depolymerization; number and size of colonies [12]: significantly inhibited the number and size of colonies; also recorded: inhibits colony formation; level of p-53 and c-jun [13]: upregulate the level of p-53 and c-jun |
| CCn1cc(C=C(C#N)C(=O)c2c[nH]c3cc(OC)c(OC)cc23)c2ccccc21 [21o, 2-(5,6-Dimethoxy-1H-indole-3-carbonyl)-3-(1-ethyl-1H-indol-3-yl)acrylonitrile] |  | 31.5 µM | 19 µM | 5.9 µM | 26 µM | > 40 µM | improved the selectivity against prostate cancer cell lines |  |
| COc1cc2[nH]cc(C(=O)C(C#N)=Cc3cn(Cc4ccc(Cl)cc4)c4ccccc34)c2cc1OC [21p, 3-(1-(4-Chlorobenzyl)-1H-indol-3-yl)-2-(5,6-dimethoxy-1H-indole-3-carbonyl)-acrylonitrile] |  | > 40 µM | > 40 µM | 31 µM | > 40 µM | > 40 µM | detrimental for the activity |  |
| COc1ccc(C=C(C#N)C(=O)c2c[nH]c3ccccc23)cc1 [21q, 2-(1H-Indole-3-carbonyl)-3-(4-methoxyphenyl)acrylonitrile] |  | 25 µM | 37 µM | > 40 µM | 28 µM | > 40 µM | detrimental for the activity |  |
| COc1ccc(C=C(C#N)C(=O)c2c[nH]c3ccccc23)cc1OC [21r, 3-(3,4-Dimethoxyphenyl)-2-(1H-indole-3-carbonyl)acrylonitrile] |  | > 40 µM | 25 µM | > 40 µM | 34 µM | 31 µM | detrimental for the activity |  |
| CN1C[C@@H](c2c[nH]c3cc(Br)ccc23)N(C)C[C@@H]1c1c[nH]c2cc(Br)ccc12 [Dragmacidin B] |  |  |  |  |  |  |  | IC50 P388 [14]: 15 µg/mL (≈ 29.9 µM); IC50 A-549 [15]: 1 to 10 µg/mL; IC50 HCT-8 [16]: 1 to 10 µg/mL; IC50 MDA-MB-231 [17]: 1 to 10 µg/mL |

From article PMC11809490 (RSC Advances, 2025)
